PMC3130141 (Archives of Drug Information, 2011)

Tests used:
[1] = test system: Japanese patients with advanced solid tumors; experiment: Laboratory assessments; assay type: in vivo, human; conditions: for White blood cell count, mean (SD) / Platelet count, mean (SD) / Total ANC (absolute neutrophil count), mean (SD): Cycle 1, Day 22
[2] = test system: Japanese patients with advanced solid tumors; experiment: Dose-limiting toxicities and maximum tolerated dose during cycle 1; assay type: in vivo, human; conditions: dose escalation halted at 25 mg
How it was run: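 Open-label dose escalation in sequential cohorts at 10, 15, 20 or 25 mg, given as a 1-h iv infusion on days 1, 8 and 15 of 28-day cycles. DLT: grade 3/4 hemolysis, grade 4 hematologic toxicity, febrile grade 3/4 neutropenia, prolonged diarrhea or vomiting, or other grade 3/4 non-hematologic toxicity (CTCAE v3.0). MTD: highest dose with ≤1 of 6 evaluable patients having a cycle 1 DLT.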

[3] = Plasma pharmacokinetics, non-compartmental analysis; assay type: in vivo, human; conditions: for clearance / AUC(0-inf) / AUC(0-t) / Cmax / MRT / Vd / concentration at 24 h / half-life: human, plasma
How it was run: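 Plasma was sampled pre- and post-dose daily on days 1–8 of cycle 1 and on day 1 of cycle 2, after a 1-h iv infusion. Analysis was non-compartmental: Cmax by inspection; λz by log-linear terminal regression; AUC0–24h by linear trapezoidal rule, extrapolated to infinity via λz; CL as dose/AUC. Values are geometric mean (CV%) per cohort.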

[4] = test system: Japanese patients with advanced solid tumors; experiment: Efficacy: overall best response by RECIST version 1.0; assay type: in vivo, human
How it was run: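 Investigator-assessed overall best response by RECIST v1.0, with baseline imaging within 28 days before first dose. Re-imaging was on day 29 of cycles 1 and 2 and of subsequent odd-numbered cycles. […] Dosing was a 1-h iv infusion on days 1, 8 and 15 of 28-day cycles (10–25 mg cohorts). Results were summarized descriptively by dose group.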

[5] = test system: broad panel of solid and hematologic tumor cell lines; conditions: cited from earlier work
[6] = test system: human tumor xenograft models including a primary bladder tumor model and the rituximab-insensitive non-Hodgkin's lymphoma model, DoHH2T53; conditions: cited from earlier work
[7] = test system: Western patients with solid tumors; conditions: cited from earlier work
[8] = Total, all doses (N = 18), cut-off <0.5 × 10^9/L

With Cc1ccc(C(=O)N(CCCN)C(c2nc3snc(C)c3c(=O)n2Cc2ccccc2)C(C)C)cc1 (stereo not shown) [AZD4877] the “White blood cell count, mean (SD)” value ([1]; 10 mg (N = 3)) was 4.09 (0.66) 10^3/µL, the “Platelet count, mean (SD)” value ([1]; 15 mg (N = 3)) was 232.0 (7.9) 10^3/µL and the “Total ANC (absolute neutrophil count), mean (SD)” value (“Total ANC … (SD)” below) ([1]; 15 mg (N = 3)) was 2.30 (1.50) 10^3/µL. The “White blood cell count, mean (SD)” value ([1]; 15 mg (N = 3)) was 4.53 (1.70) 10^3/µL, the “Platelet count, mean (SD)” value ([1]; 20 mg (N = 6)) was 262.2 (48.0) 10^3/µL and the “Total ANC … (SD)” value ([1]; 20 mg (N = 6)) was 1.25 (0.69) 10^3/µL. The “White blood cell count, mean (SD)” value ([1]; 20 mg (N = 6)) was 2.64 (0.69) 10^3/µL, the “Platelet count, mean (SD)” value ([1]; 25 mg (N = 6)) was 308.7 (117.3) 10^3/µL and the “Total ANC … (SD)” value ([1]; 25 mg (N = 6)) was 1.41 (0.48) 10^3/µL. The “White blood cell count, mean (SD)” value ([1]; 25 mg (N = 6)) was 2.73 (0.68) 10^3/µL, the “Platelet count, mean (SD)” value ([1]; Total, all doses (N = 18)) was 263.1 (81.1) 10^3/µL and the “Total ANC … (SD)” value ([1]; Total, all doses (N = 18)) was 1.55 (0.79) 10^3/µL. For the same compound, the “White blood cell count, mean (SD)” value ([1]; Total, all doses (N = 18)) was 3.23 (1.14) 10^3/µL, the “Any grade ≥3 finding/vital sign, patients with grade ≥3 abnormal laboratory findings/vital signs” value ([1]; Total, all doses (N = 18)) was 12 (67) N (%) and the “Blood sodium decreased, patients with grade ≥3 abnormal laboratory finding” value ([1]; Total, all doses (N = 18), cut-off <130 mmol/L) was 1 (6) N (%). For the same compound, the “Lymphocyte count decreased, patients with grade ≥3 abnormal laboratory finding” value [1, 8] was 1 (6) N (%), the “Lymphopenia, patients with grade ≥3 abnormal laboratory finding” value [1, 8] was 1 (6) N (%) and the “Neutropenia, patients with grade ≥3 abnormal laboratory finding” value ([1]; Total, all doses (N = 18), cut-off <1.0 × 10^9/L) was 10 (56) N (%). For the same compound, the “Leukopenia, patients with grade ≥3 abnormal laboratory finding” value ([1]; Total, all doses (N = 18), cut-off <2.0 × 10^9/L) was 8 (44) N (%), the “Hemoglobin decreased, patients with grade ≥3 abnormal laboratory finding” value ([1]; Total, all doses (N = 18), cut-off <8.0 g/dL) was 1 (6) N (%) and the “Thrombocytopenia, patients with grade ≥3 abnormal laboratory finding” value ([1]; Total, all doses (N = 18), cut-off <50.0 × 10^9/L) was 1 (6) N (%). For the same compound, the “Weight decreased, patients with grade ≥3 abnormal vital sign” value ([1]; Total, all doses (N = 18), cut-off ≥20% from baseline) was 1 (6) N (%), the “Grade ≥3 leukopenia (laboratory finding), patients” value ([1]; all doses, 18 patients) was 44% and the “Grade ≥3 neutropenia (laboratory finding), patients” value ([1]; all doses, 18 patients) was 56%. The “Maximum tolerated dose (MTD)” value [2] was “not defined”, the “Dose proportionality of exposure” value ([3]; 10-25 mg) was “not fully dose proportional” and the clearance ([3]; intravenous, 25 mg) was 325 to 373 mL/min. For the same compound, the AUC(0-inf) ([3]; iv, 10 mg) was 447 ng·h/mL, the AUC(0-t) ([3]; iv, 10 mg) was 234 ng·h/mL and the Cmax ([3]; iv, 10 mg) was 63.4 ng/mL. For the same compound, the MRT ([3]; iv, 10 mg) was 34.2 h, the Vd ([3]; iv, 10 mg) was 766 L and the clearance ([3]; iv, 10 mg) was 373 mL/min. For the same compound, the concentration at 24 h ([3]; iv, 10 mg) was 4.9 ng/mL, the half-life ([3]; iv, 10 mg) was 28.7 h and the AUC(0-inf) ([3]; iv, 15 mg) was 671 ng·h/mL. For the same compound, the AUC(0-t) ([3]; iv, 15 mg) was 424 ng·h/mL, the Cmax ([3]; iv, 15 mg) was 99.7 ng/mL and the MRT ([3]; iv, 15 mg) was 22.9 h. It also gave a Vd ([3]; iv, 15 mg) of 512 L, a clearance ([3]; iv, 15 mg) of 372 mL/min and a concentration at 24 h ([3]; iv, 15 mg) of 7.8 ng/mL. It also gave a half-life ([3]; iv, 15 mg) of 20.3 h, an AUC(0-inf) ([3]; iv, 20 mg) of 1430 ng·h/mL and an AUC(0-t) ([3]; iv, 20 mg) of 882 ng·h/mL. For the same compound, the Cmax ([3]; iv, 20 mg) was 218 ng/mL, the MRT ([3]; iv, 20 mg) was 22.4 h and the Vd ([3]; iv, 20 mg) was 314 L. The clearance ([3]; iv, 20 mg) was 233 mL/min, the concentration at 24 h ([3]; iv, 20 mg) was 14.9 ng/mL and the half-life ([3]; iv, 20 mg) was 21.3 h. The AUC(0-inf) ([3]; iv, 25 mg) was 1280 ng·h/mL, the AUC(0-t) ([3]; iv, 25 mg) was 838 ng·h/mL and the Cmax ([3]; iv, 25 mg) was 224 ng/mL. The MRT ([3]; iv, 25 mg) was 22.2 h, the Vd ([3]; iv, 25 mg) was 432 L and the clearance ([3]; iv, 25 mg) was 325 mL/min. The concentration at 24 h ([3]; iv, 25 mg) was 13.6 ng/mL, the half-life ([3]; iv, 25 mg) was 21.1 h and the “Patients with complete or partial response” value ([4]; all doses) was “No patients”. For the same compound, the “Patients with stable disease ≥8 weeks” value ([4]; all doses) was “five of 16”, the “Overall best response (RECIST)” value ([4]; all doses, stable disease defined as ≥8 weeks) was “stable disease” and the “Duration of stable disease” value ([4]; patient with thymus cancer, 20 mg cohort) was ≥ 12 weeks. The “Growth of tumor cell lines” value [5] was “inhibit growth”, the “Activity in human tumor xenograft models” value [6] was “activity was observed” and the “Monoaster formation (proof of mechanism)” value ([7]; 25 mg, clinical setting) was “evidence of monoaster formation”. For the same compound, the “Tolerability in Western patients” value ([7]; 25 mg) was “acceptable tolerability profile”, the “Toxicity at 30 mg” value ([7]; 30 mg, parallel US study) was “experienced neutropenia” and the “Recommended dose for further evaluation” value ([7]; parallel US study) was 25 mg. For the same compound, the “Best objective tumor response in Western patients” value ([7]; weekly treatment) was “stable disease ≥12 weeks”.
